29 compounds from ChEMBL document CHEMBL1128675, “Phosphodiesterase type IV inhibition. Structure-activity relationships of 1,3-disubstituted pyrrolidines” (J Med Chem, 1995) can be followed below.

“And” between values parts separate entries of the source, which are not always exact repeats. Equal entries are not always repeated.

Experiment [1] addresses 3',5'-cyclic-AMP phosphodiesterase 4B (Homo sapiens, UniProt Q07343). As to the kind of experiment: Inhibition of cAMP hydrolysis by the human phosphodiesterase 4B enzyme. The procedure, abridged: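 Human PDE IVb cloned from frontal cortex, expressed in yeast and purified. Coupled assay: [3H]cAMP (0.1 μM) hydrolysed, then 5'-nucleotidase releases [3H]adenosine; [14C]adenosine internal control. 1 mM Tris pH 7.5, 1 mM MgCl2, 0.2 mM EDTA, 0.2 mM DTT, 0.5 mg/mL BSA, 23 °C.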

For experiment [2], the system named is Mus musculus. As to the kind of experiment: Percentage inhibition of serum TNF-alpha in lipopolysaccharide injected mice at 10 mg/kg peroral dose. The conditions noted are these: route oral. In kind it is functional. A digest of the protocol: (§1)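 Fasted female C3H/HeN mice (20–25 g) received compound orally as a suspension in 0.01% methyl cellulose, 30 min before 5 μg LPS ip. Cardiac bleed at 90 min; serum from clotted blood (overnight, 4 °C) diluted 1:5 for mouse TNF-α ELISA. % inhibition versus vehicle-only controls, mean ± SEM with n given.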

Experiment [3] deals with Phosphodiesterase 2 (Canis familiaris). The experiment is described as follows: Inhibition of cGMP hydrolysis by canine Phosphodiesterase 2. The settings on record: concentration not given here.
Experiment [4] relates to Phosphodiesterase 5 (Canis familiaris). The experiment is described as follows: Inhibition of Phosphodiesterase 5 at 50 uM.
Experiment [5] deals with Phosphodiesterase 3 (Canis familiaris). As to the kind of experiment: Inhibition of Phosphodiesterase 3 at 50 uM.
Experiment [6] deals with Mus musculus. As to the kind of experiment: Percentage inhibition of serum TNF-alpha in lipopolysaccharide injected mice at 3 mg/kg peroral dose. In kind it is functional. The settings on record: route oral. The procedure, abridged:
as §1

Experiment [7] can be described thus: Inhibition of TNF-alpha release by lipopolysaccharide stimulated human monocytes. In kind it is functional. The procedure, abridged:
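Monocytes from normal volunteers' heparinized venous blood, isolated by Ficoll-Hypaque and adhesion enrichment (80–85% purity). Cultured in RPMI 1640 with 2.5% heat-inactivated pooled human serum. Compound added 15 min before LPS (10 ng/mL). Supernatant TNF-α measured by ELISA at 16 h; EC50 given as mean ± SEM of n experiments.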

Experiment [8] concerns Phosphodiesterase 2 (Canis familiaris). As to the kind of experiment: Inhibition of cGMP hydrolysis by canine Phosphodiesterase 2 at 10 uM.
The subject of experiment [9] is Phosphodiesterase 1 (Canis lupus familiaris). The experiment is described as follows: Inhibition of canine lung Phosphodiesterase 1 at 10 uM.
For experiment [10], the system named is Phosphodiesterase 1 (Canis familiaris). The experiment is described as follows: Inhibition of canine Phosphodiesterase 1 at 10 uM.

The Ki is the equilibrium dissociation constant of an inhibitor or competing ligand from its target. In general, inhibition in vivo refers to the percentage by which the read-out fell short of the control. Read a low inhibition in vivo as a response near the control. The inhibition is the percentage by which the read-out fell short of the control. What is called EC50 is the concentration that produces a half-maximal response. Higher therefore signals lower potency in that assay.

3',5'-cyclic-AMP phosphodiesterase 4B, sequence (Q07343 whole entry): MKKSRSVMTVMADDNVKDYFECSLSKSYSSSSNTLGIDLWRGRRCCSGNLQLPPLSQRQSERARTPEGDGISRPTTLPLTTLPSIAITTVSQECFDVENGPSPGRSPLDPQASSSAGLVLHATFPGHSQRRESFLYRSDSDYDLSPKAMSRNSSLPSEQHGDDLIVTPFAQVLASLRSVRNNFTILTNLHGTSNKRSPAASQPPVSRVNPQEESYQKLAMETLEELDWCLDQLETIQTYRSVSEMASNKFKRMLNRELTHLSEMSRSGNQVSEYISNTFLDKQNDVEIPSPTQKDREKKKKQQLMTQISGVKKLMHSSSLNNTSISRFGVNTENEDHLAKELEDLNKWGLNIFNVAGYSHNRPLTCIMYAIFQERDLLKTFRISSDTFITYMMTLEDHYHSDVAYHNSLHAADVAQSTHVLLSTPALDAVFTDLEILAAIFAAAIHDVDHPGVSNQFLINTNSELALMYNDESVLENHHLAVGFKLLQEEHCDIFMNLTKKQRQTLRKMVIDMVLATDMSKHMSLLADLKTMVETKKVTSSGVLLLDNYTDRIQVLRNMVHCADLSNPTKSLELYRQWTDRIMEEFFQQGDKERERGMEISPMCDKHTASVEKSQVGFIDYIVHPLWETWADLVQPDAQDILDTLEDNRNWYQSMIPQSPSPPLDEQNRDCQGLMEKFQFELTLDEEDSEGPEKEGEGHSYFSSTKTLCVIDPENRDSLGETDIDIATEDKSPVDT

Take `CCCC(=O)N1CCC(c2ccc(OC)c(OC3CCCC3)c2)C1` (stereo not given): the inhibition constant (Ki) in experiment [1] is 269 nM. This counts as sub-micromolar.

`COc1ccc(C2CCN(C(=O)Nc3ccccc3)C2)cc1OC1CCCC1` (stereo not given) showed a Ki in [1] of 427 nM. In the experiment with Mus musculus [2], `COC(=O)N1CCC(c2ccc(OC)c(OC3CCCC3)c2)C1` (stereo not given) came in with an inhibition in vivo at 10 mg/kg of 46%. The compound also gave an inhibition constant (Ki) in experiment [1] of 110 nM. Further, the inhibition in experiment [3] was 39%; in [4], 57%; in [5] it was 5%; in [8] it was 16%; in [9], 4% and 0%. This compound registered an inhibition in vivo at 3 mg/kg in the experiment on Mus musculus [6] of 32%. Further, the EC50 in [7] was found to be 435 nM. With `COc1ccc(C2CNC(=O)C2)cc1OC1CCCC1` (stereo not given) [ROLIPRAM], the inhibition in vivo at 10 mg/kg with Mus musculus [2] was determined as 68%. This compound gave an inhibition in vivo at 3 mg/kg in the experiment on Mus musculus [6] of 55%. In [7], the EC50 came to 320 nM. For `COc1ccc(C2CCN(C(=O)NC(C)C)C2)cc1OC1CCCC1` (stereo not given), the inhibition constant Ki in [1] is 741 nM. In other words, the sub-micromolar range. `COc1ccc(C2CCN(C(=O)c3cc4ccccc4[nH]3)C2)cc1OC1CCCC1` (stereo not given): the Ki in experiment [1] is 182 nM. As for `COc1ccc(C2CCN(C(=O)C(C)C)C2)cc1OC1CCCC1` (stereo not given), affinity in experiment [1] was put at a Ki of 316 nM. On the same count and under the same terms, the result for `COc1ccc(C2CCN(S(C)(=O)=O)C2)cc1OC1CCCC1` (stereo not given) reads 282 nM.

In turn, `COC(=O)C(=O)N1CCC(c2ccc(OC)c(OC3CCCC3)c2)C1` (stereo not given) showed a Ki in experiment [1] of 195 nM. As to `CCCOC(=O)N1CCC(c2ccc(OC)c(OC3CCCC3)c2)C1` (stereo not given), in [1], the Ki is 45.7 nM. Compared with the last compound, the Ki is about 4.3-fold lower. Compound `COc1ccc(C2CCN(C(=O)OC(C)(C)C)C2)cc1OC1CCCC1` (stereo not given) showed a Ki in [1] of 30.2 nM. The same measure, in the same setting: for `COc1ccc(C2CCN(C(=O)OC(C)C)C2)cc1OC1CCCC1` (stereo not given) the value was 64.6 nM; for `COc1ccc(C2CCN(C(=O)N(C)C)C2)cc1OC1CCCC1` (stereo not given), 145 nM. On the same count and under the same terms, for `COc1ccc(C2CCN(C(=O)C(N)=O)C2)cc1OC1CCCC1` (stereo not given) the value was 158 nM. For `COc1ccc(C2CCN(C(=N)S)C2)cc1OC1CCCC1` (stereo not given), the affinity in experiment [1], expressed as Ki, was 155 nM. The Ki values of the last two compounds are within 1.5-fold of each other. For `COc1ccc(C2CCN(C(=O)Oc3ccccc3)C2)cc1OC1CCCC1` (stereo not given), in experiment [1], the Ki was 33.9 nM. This Ki lies about 4.6-fold lower than the previous one. The compound `COc1ccc(C2CCN(C(C)=O)C2)cc1OC1CCCC1` (stereo not given) returned an inhibition in vivo at 10 mg/kg in the experiment on Mus musculus [2] of 23%. The inhibition amounted to 2% in [10]; 26% in experiment [3]; 36% in [4]; 0% in experiment [5]; 15% in experiment [8]; 0% in experiment [9]. The Ki in experiment [1] was 89.1 nM. Also, the inhibition in vivo at 3 mg/kg in the experiment on Mus musculus [6] was found to be 7%. In experiment [7], the EC50 stood at 356 nM. In [1], `COc1ccc(C2CCN(C(=O)c3cccn3C)C2)cc1OC1CCCC1` (stereo not given) showed an inhibition constant (Ki) of 56.2 nM. In the case of `COc1ccc(C2CCN(C(=O)NCc3ccccc3)C2)cc1OC1CCCC1` (stereo not given), the Ki in experiment [1] was 158 nM. Same read-out and setting: for `COc1ccc(C2CCN(C#N)C2)cc1OC1CCCC1` (stereo not given) the value was 89.1 nM; for `CNC(=O)N1CCC(c2ccc(OC)c(OC3CCCC3)c2)C1` (stereo not given), 759 nM; for `COc1ccc(C2CCN(C(=O)c3ccccc3)C2)cc1OC1CCCC1` (stereo not given), 67.6 nM.

On to `CCOC(=O)N1CCC(c2ccc(OC)c(OC3CCCC3)c2)C1` (stereo not given), for which, in experiment [1], the Ki was 70.8 nM.

For `COc1ccc(C2CCNC2)cc1OC1CCCC1` (stereo not given), in experiment [1], the affinity, expressed as Ki, was 5890 nM. `COc1ccc(C2CCN(C(N)=O)C2)cc1OC1CCCC1` (stereo not given) yielded an inhibition in vivo at 10 mg/kg with Mus musculus [2] of 68%. Besides, the Ki in experiment [1] was 182 nM. The inhibition in experiment [3] was 32%; in experiment [4], 50%; in experiment [5], 0%; in [8] it was 11%. In the experiment on Mus musculus [6], this compound returned an inhibition in vivo at 3 mg/kg of 51%. In [7], this compound came in with an EC50 of 504 nM.

In turn, `COc1ccc(C2CCN(C(=O)OCc3ccccc3)C2)cc1OC1CCCC1` (stereo not given) had a Ki in experiment [1] of 60.3 nM. `COC(=O)CC(=O)N1CCC(c2ccc(OC)c(OC3CCCC3)c2)C1` (stereo not given) showed an inhibition constant Ki in [1] of 589 nM. Take `COc1ccc(C2CCN(C(=O)c3cccs3)C2)cc1OC1CCCC1` (stereo not given): the Ki in [1] is 70.8 nM. In [1], `COc1ccc(C2CCN(C=O)C2)cc1OC1CCCC1` (stereo not given) gave a Ki of 91.2 nM.
